We go through 16 molecules from ChEMBL document CHEMBL3853321, “Optimization of Platelet-Derived Growth Factor Receptor (PDGFR) Inhibitors for Duration of Action, as an Inhaled Therapy for Lung Remodeling in Pulmonary Arterial Hypertension” (J Med Chem, 2016).

A short description of data set [1]: Transcellular permeability of the compound by PAMPA. It counts as ADME. In general terms: The PAMPA barrier holds no transporters, so it reflects passive diffusion.
In data set [2] the target is Platelet-derived growth factor receptor alpha (Homo sapiens, UniProt P16234). In words: Inhibition of PDGFRalpha kinase domain (unknown origin) assessed as reduction in probe peptide substrate phosphorylation by capillary electrophoresis.
Sequence of Platelet-derived growth factor receptor alpha (P16234 whole entry, the tested form may be a part): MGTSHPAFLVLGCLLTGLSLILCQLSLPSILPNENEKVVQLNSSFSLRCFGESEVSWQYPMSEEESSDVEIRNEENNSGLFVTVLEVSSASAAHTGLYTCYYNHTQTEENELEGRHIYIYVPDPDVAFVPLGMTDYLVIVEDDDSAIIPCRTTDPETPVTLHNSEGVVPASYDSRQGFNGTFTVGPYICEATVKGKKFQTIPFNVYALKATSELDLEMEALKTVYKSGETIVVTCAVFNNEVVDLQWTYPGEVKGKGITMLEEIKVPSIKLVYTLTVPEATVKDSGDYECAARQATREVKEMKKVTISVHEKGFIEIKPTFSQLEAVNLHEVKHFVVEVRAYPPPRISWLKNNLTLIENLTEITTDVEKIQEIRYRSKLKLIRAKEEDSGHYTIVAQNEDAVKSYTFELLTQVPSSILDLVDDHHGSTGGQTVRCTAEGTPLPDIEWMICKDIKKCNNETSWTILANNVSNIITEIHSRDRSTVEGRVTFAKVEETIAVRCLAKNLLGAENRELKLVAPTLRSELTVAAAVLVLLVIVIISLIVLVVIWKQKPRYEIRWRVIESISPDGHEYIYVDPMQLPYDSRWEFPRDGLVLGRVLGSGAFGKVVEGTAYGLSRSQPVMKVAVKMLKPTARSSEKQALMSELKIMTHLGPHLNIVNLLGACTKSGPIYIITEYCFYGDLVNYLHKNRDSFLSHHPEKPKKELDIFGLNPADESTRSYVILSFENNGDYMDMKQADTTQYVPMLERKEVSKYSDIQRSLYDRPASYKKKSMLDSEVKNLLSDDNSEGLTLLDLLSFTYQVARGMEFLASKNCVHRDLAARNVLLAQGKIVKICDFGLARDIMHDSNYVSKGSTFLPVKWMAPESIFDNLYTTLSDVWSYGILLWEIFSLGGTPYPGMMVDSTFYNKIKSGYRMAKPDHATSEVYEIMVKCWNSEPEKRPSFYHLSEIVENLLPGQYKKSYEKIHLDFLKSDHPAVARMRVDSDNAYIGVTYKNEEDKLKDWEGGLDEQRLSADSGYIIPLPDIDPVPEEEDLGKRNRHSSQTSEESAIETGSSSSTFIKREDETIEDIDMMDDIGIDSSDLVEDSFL
Data set [3] in a line: Solubility of the compound using 10%PEG200/[…]D5W by high-throughput assay. It counts as physicochemical. The essentials:
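Solubility determined in the intratracheal dosing vehicle, 10% PEG200/[…] D5W.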

Data set [4] relates to Rattus norvegicus. In words: In vivo receptor occupancy at PDGFR-beta kinase domain in rat lung at 0.1 mg/kg, it measured after 7 hrs by immunoprecipitation assay. It counts as functional.
Data set [5] is described as follows: Drug uptake in rat lung at 0.1 mg/kg, it at 7 hrs. It counts as ADME, organism-based. The conditions noted are these: inhaled or intranasal, read-out: Drug uptake. The method in brief:
(§1)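 Single intratracheal dose as a solution in 10% PEG200/[…] D5W vehicle; compound concentration measured in lung tissue at 7 h or 24 h after dosing.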

For data set [6], the system named is Rattus norvegicus. In words: In vivo receptor occupancy at PDGFR-beta kinase domain in rat lung at 0.1 mg/kg, it measured after 24 hrs by immunoprecipitation assay. It counts as functional.
A short description of data set [7]: Drug uptake in rat lung at 0.1 mg/kg, it at 24 hrs. The conditions noted are these: inhaled or intranasal, read-out: Drug uptake. In kind it is ADME, organism-based. The essentials:
as §1

In data set [8] the test system is Rattus norvegicus. In words: In vivo receptor occupancy at PDGFR-beta kinase domain in rat lung at 1 mg/kg, it measured after 7 hrs by immunoprecipitation assay. In kind it is functional.
Data set [9] in a line: Drug uptake in rat lung at 1 mg/kg, it at 7 hrs. In kind it is ADME, organism-based. The following applies: inhaled or intranasal, read-out: Drug uptake. The essentials: as §1
Data set [10] in a line: Drug uptake in blood of rat monocrotaline model of pulmonary arterial hypertension at 100 mg/kg, po. It counts as ADME, organism-based. The conditions noted are these: in vivo, read-out: Drug uptake.
In data set [11] the test system is Rattus norvegicus. In words: Anti-remodeling activity in rat monocrotaline model of pulmonary arterial hypertension assessed as reduction in MCT-induced muscularization of small blood vessels in lung at 100 mg/kg, po administered once daily for 7 days by histological analysis.
The test system of data set [12] is Rattus norvegicus. In words: In vivo receptor occupancy at PDGFR-beta kinase domain in rat lung at 0.4 mg/kg, it measured after 7 hrs by immunoprecipitation assay. It counts as functional.
Data set [13] can be described thus: Drug uptake in rat lung at 0.4 mg/kg, it at 7 hrs. In kind it is ADME, organism-based. The conditions noted are these: inhaled or intranasal, read-out: Drug uptake. The essentials:
as §1

For data set [14], the system named is Rattus norvegicus. In words: In vivo receptor occupancy at PDGFR-beta kinase domain in rat lung at 0.4 mg/kg, it measured after 24 hrs by immunoprecipitation assay. In kind it is functional.
A short description of data set [15]: Drug uptake in rat lung at 0.4 mg/kg, it at 24 hrs. The conditions noted are these: inhaled or intranasal, read-out: Drug uptake. It counts as ADME, organism-based. The method in brief:
as §1

For data set [16], the target named is Voltage-gated inwardly rectifying potassium channel KCNH2 (Homo sapiens, UniProt Q12809). In words: Inhibition of human ERG.
Sequence of Voltage-gated inwardly rectifying potassium channel KCNH2 (Q12809 whole entry): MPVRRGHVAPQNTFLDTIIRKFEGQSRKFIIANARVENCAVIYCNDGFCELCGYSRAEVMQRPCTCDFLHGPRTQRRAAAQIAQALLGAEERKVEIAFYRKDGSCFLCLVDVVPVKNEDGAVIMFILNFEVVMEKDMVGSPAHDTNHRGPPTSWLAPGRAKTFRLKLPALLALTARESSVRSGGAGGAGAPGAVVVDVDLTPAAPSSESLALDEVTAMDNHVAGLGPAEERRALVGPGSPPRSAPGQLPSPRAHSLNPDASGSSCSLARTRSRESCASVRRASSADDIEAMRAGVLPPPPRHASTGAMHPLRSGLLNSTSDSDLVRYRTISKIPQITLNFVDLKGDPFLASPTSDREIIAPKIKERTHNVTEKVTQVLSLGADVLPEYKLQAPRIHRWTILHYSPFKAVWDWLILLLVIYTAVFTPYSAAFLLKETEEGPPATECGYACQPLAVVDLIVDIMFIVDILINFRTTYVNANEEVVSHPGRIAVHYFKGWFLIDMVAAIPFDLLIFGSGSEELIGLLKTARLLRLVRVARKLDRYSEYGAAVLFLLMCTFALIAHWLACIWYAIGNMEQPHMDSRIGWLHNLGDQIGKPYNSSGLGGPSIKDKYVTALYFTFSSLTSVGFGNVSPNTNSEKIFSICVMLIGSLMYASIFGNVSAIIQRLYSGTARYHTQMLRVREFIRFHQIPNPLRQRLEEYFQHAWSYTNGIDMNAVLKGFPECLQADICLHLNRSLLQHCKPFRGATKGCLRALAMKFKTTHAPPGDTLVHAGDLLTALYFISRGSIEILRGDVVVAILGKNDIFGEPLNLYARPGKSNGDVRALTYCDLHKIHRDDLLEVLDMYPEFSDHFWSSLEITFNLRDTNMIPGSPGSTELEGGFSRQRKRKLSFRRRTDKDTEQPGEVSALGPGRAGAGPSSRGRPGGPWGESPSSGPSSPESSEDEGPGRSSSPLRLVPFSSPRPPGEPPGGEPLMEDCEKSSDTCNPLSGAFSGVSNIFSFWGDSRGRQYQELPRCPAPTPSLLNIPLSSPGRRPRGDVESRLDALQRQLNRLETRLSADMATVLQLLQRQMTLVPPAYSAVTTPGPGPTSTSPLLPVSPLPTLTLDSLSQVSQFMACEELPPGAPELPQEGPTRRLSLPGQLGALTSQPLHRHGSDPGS
Data set [17] addresses T1, Muscarinic acetylcholine receptor M1 (Homo sapiens, UniProt P11229).
T1 sequence (P11229 whole entry): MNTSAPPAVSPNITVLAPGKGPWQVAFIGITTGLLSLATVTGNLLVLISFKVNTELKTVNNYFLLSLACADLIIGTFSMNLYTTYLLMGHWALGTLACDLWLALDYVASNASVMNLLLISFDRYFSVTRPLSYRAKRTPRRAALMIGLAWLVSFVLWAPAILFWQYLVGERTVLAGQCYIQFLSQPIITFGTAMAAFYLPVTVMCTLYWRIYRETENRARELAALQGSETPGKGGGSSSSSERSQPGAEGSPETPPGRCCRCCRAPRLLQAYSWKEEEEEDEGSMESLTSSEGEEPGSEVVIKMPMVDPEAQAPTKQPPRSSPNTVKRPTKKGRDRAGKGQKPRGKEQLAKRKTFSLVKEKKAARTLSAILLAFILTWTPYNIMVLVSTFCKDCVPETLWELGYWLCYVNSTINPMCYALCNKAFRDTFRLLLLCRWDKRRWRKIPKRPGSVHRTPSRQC
In words: Inhibition of M1 receptor (unknown origin).

Another data set concerns the target Histamine H3 receptor (Homo sapiens, UniProt Q9Y5N1). In words: Inhibition of H3 receptor (unknown origin).
Data set [18] is described as follows: Drug uptake in blood of rat monocrotaline model of pulmonary arterial hypertension at 0.01 mg/kg, it. It counts as ADME, organism-based. The conditions noted are these: in vivo, inhaled_or_intranasal, read-out: Drug uptake.
Data set [19] can be described thus: Drug uptake in blood of rat monocrotaline model of pulmonary arterial hypertension at 0.03 mg/kg, it. In kind it is ADME, organism-based. The conditions noted are these: in vivo, inhaled_or_intranasal, read-out: Drug uptake.
Data set [20] can be described thus: Drug uptake in blood of rat monocrotaline model of pulmonary arterial hypertension at 0.1 mg/kg, it. It counts as ADME, organism-based. The conditions noted are these: in vivo, inhaled_or_intranasal, read-out: Drug uptake.
The nature of data set [21]: Half life in rat. In kind it is ADME. The following applies: in vivo.
The nature of data set [22]: Oral bioavailability in it dosed rat. In kind it is ADME, organism-based. The conditions noted are these: in vivo.
Data set [23] deals with Rattus norvegicus. In words: Anti-remodeling activity in rat monocrotaline model of pulmonary arterial hypertension assessed as reduction in MCT-induced muscularization of small blood vessels in lung at 0.03 mg/kg, it administered twice daily for 7 days by histological analysis relative to control. It counts as functional. Further details: scale not given: the % may be the effect or the level left. The essentials:
(§2)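 Rats given monocrotaline two weeks beforehand so pathology develops; compound then given intratracheally twice daily for seven days (therapeutic mode). Read-out: percentage of fully muscularized small pulmonary vessels; group values given as mean with SEM.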

Data set [24] deals with Rattus norvegicus. In words: Anti-remodeling activity in it dosed rat monocrotaline model of pulmonary arterial hypertension assessed as reduction in MCT-induced muscularization of small blood vessels in lung administered twice daily for 7 days by histological analysis. It counts as functional. The conditions noted are these: 168 h, read-out: MED. The essentials:
as §2

The structures appear in SMILES notation. In brackets after ≈: the same amount, converted by molar mass. Activity calls are given as the source filed them. No cut-off for these calls is given here.

Sequence of Histamine H3 receptor (Q9Y5N1 whole entry): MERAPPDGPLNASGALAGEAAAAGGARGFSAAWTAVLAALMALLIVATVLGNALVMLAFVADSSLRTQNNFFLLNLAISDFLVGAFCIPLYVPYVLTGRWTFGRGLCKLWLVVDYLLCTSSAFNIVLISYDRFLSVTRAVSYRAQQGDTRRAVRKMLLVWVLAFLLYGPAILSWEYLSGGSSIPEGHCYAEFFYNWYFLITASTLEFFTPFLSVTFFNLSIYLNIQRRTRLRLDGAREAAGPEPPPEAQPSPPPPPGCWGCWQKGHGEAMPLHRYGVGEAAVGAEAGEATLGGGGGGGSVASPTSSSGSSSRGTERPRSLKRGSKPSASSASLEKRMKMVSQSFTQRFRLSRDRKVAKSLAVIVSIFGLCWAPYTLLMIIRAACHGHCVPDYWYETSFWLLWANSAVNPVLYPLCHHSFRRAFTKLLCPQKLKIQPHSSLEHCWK

In turn, `CN1CCN(c2ccccc2CNC(=O)c2ccc(F)c(NC(=O)c3cnc4cc(-c5cc[nH]n5)ccn34)c2)CC1` returned a permeability in data set [1] of 0%. Further, the IC50 in data set [2] is less than 0.1 nM.

With `C[C@@H]1CCC[C@H](C)N1CCNC(=O)c1ccc(F)c(NC(=O)c2cnc3cc(-c4ccnn4C)ccn23)c1`, the permeability in data set [1] stood at 5.4%. Also, the solubility in data set [3] is 590 µg/mL (≈ 1140 µM). Further, the Occ in the data set with Rattus norvegicus [4] stood at 75%; in the data set with Rattus norvegicus [6] it was 0%. In addition, in data set [5], the concentration at 7 h came out at 302 nM. Further, the concentration at 24 h in data set [7] amounted to 44 nM.

On to `Cn1nccc1-c1ccn2c(C(=O)Nc3cc(C(=O)NCc4ccc(F)c(F)c4)ccc3F)cnc2c1`, for which the permeability in [1] stood at 11%. The molecule further returned a solubility in data set [3] of less than 10 µg/mL. Besides, in the data set on Rattus norvegicus [8], the Occ is 27%. Moreover, the concentration at 7 h in data set [9] turned out to be 276 µM.

In data set [1], `CCN(CCNC(=O)c1ccc(F)c(NC(=O)c2cnc3cc(-c4ccnn4C)ccn23)c1)C(C)(C)C` came in with a permeability of 23%.

Regarding `Cc1ccc(NC(=O)c2ccc(CN3CCN(C)CC3)cc2)cc1Nc1nccc(-c2cccnc2)n1` [IMATINIB], the concentration in data set [10] is 306 µM. The result with Rattus norvegicus [11] was Active.

In the case of `Cn1nccc1-c1ccn2c(C(=O)Nc3cc(C(=O)NCCN4CCCC4(C)C)ccc3F)cnc2c1`, the permeability in data set [1] is 0.6%.

In turn, `CN1CCN(c2ccccc2CNC(=O)c2ccc(F)c(NC(=O)c3cnc4ccccn34)c2)CC1` showed a permeability in data set [1] of 83.1%.

For `CN1CCN(c2ccccc2CNC(=O)c2ccc(F)c(NC(=O)c3cnc4cc(-c5ccnn5C)ccn34)c2)CC1`, in [1], the permeability is 4.8%. For the same molecule, the concentration in solution in data set [3] (solubility) came to 770 µg/mL (≈ 1360 µM). The Occ with Rattus norvegicus [4] is recorded as 54%; in the data set with Rattus norvegicus [12], 70%; with Rattus norvegicus [14] it was 9%. The concentration at 7 h in [5] and in data set [13] was 687 nM in each case. For the same molecule, the concentration at 24 h in data set [15] turned out to be 60 nM.

In data set [1], `CN1CCN(c2ccccc2CNC(=O)c2ccc(F)c(NC(=O)c3cnn4cc(-c5ccnn5C)ccc34)c2)CC1` came in with a permeability of 70%. In data set [3], this molecule yielded a solubility of more than 1000 µg/mL. The molecule also registered an Occ with Rattus norvegicus [12] of 29%. The concentration at 7 h in [13] came to 221 nM.

Turning to `Cc1ncc(C(=O)NCCN2CCCC2(C)C)cc1NC(=O)c1cnn2cc(-c3cnn(C)c3)ccc12`, the permeability in data set [1] was determined as 4.7%. The IC50 in [16] was more than 30 µM; in data set [17], 5 µM; against Histamine H3 receptor, 5 µM. The same molecule displayed a solubility in data set [3] of more than 1000 µg/mL. Besides, the values for the Occ in the data set on Rattus norvegicus [4] and in the data set on Rattus norvegicus [6] were 88% and 81%, respectively. In addition, the concentration at 7 h in [5] was 1300 nM. Further, the concentration at 24 h in data set [7] came out at 680 nM. Further, the concentration was found to be 210 nM in data set [18], 750 nM in [19] and 1900 nM in data set [20]. In data set [21], this molecule gave a half-life of 840 min. In [22], this molecule gave a bioavailability of 90%. Also, the Activity with Rattus norvegicus [23] came out at 14.3%. The minimal effective dose in the data set with Rattus norvegicus [24] was 0.03 mg/kg.

Turning to `Cn1cc(-c2ccn3c(C(=O)Nc4cc(C(=O)NCCN5CCCC5(C)C)ccc4F)cnc3c2)cn1`, the permeability in data set [1] is recorded as 0.7%. Further, the solubility in data set [3] is more than 1000 µg/mL. Further, the Occ in the data set on Rattus norvegicus [4] came out at 82%; in the data set with Rattus norvegicus [6], 51%. The concentration at 7 h in data set [5] was 1030 nM. In addition, the concentration at 24 h in data set [7] is 420 nM.

The molecule `CN1CCN(c2ccccc2CNC(=O)c2ccc(F)c(NC(=O)c3cnc4cc(-c5cccnc5)ccn34)c2)CC1` came in with a permeability in [1] of 23%.

Regarding `CN1CCN(c2ccccc2CNC(=O)c2ccc(F)c(NC(=O)c3cnc4cc(-c5cnn(C)c5)ccn34)c2)CC1`, in [1], the permeability is listed as 26.3%.

`Cc1ncc(C(=O)NCc2ccccc2N2CCN(C)CC2)cc1NC(=O)c1cnn2cc(-c3ccnn3C)ccc12` had a permeability in data set [1] of 17%. Moreover, the solubility in data set [3] is more than 1000 µg/mL. Further, the Occ in the data set with Rattus norvegicus [12] is on record as 83%. Besides, in data set [13], the concentration at 7 h was 3950 nM.

In the case of `Cn1nccc1-c1ccn2c(C(=O)Nc3cc(C(=O)NCC4CCC(C)(C)O4)ccc3F)cnc2c1` (centres undefined), the permeability in [1] came to 81%.

In data set [1], `CN(CCNC(=O)c1ccc(F)c(NC(=O)c2cnc3cc(-c4ccnn4C)ccn23)c1)C(C)(C)C` registered a permeability of 0%.

For orientation: IC50 means the concentration at which inhibition is half-maximal. For orientation: solubility means how much of the substance goes into solution per volume. Broadly, the half-life is how long it takes for the measured level to halve. The bioavailability is dose-corrected exposure relative to a reference, in per cent.
